According to ChEMBL document CHEMBL1125739, “A new class of HIV-1-specific 6-substituted acyclouridine derivatives: synthesis and anti-HIV-1 activity of 5- or 6-substituted analogues of 1-[(2-hydroxyethoxy)methyl]-6-(phenylthio)thymine (HEPT)” (J Med Chem, 1991):

Legend:
[1] = tested on: Human immunodeficiency virus; experiment: Effective concentration required to achieve 50% protection of MT-4 cells against the cytopathic effect of HIV-1 (HTLV-IIIB).; assay type: functional, organism-based; conditions: Human immunodeficiency virus 1, MT4
Procedure, shortened: (§1)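 MT-4 cells at 2.5×10^5 cells/mL infected with 1000 CCID50 of the named HIV strain, then plated at once over a range of compound concentrations. Incubation at 37 °C for 4 days or 5 days. Viable cells read by MTT. EC50 is the concentration giving 50% protection from virus-induced cytopathic effect.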

MT4 [2] = experiment: Cytotoxic concentration required to reduce the viability of mock-infected MT-4 cells by 50%; assay type: functional; conditions: Homo sapiens
Procedure, shortened: (§2)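 Mock-infected MT-4 cells at 2.5×10^5 cells/mL plated with various concentrations of compound, run in parallel with the antiviral assay. Viable cells counted by MTT after 4 days or 5 days at 37 °C. CC50 is the concentration that lowers viability by 50%.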

MT4 [3] = experiment: Selectivity Index measured as the ratio of CC50 to that of EC50 values.
[4] = tested on: Human immunodeficiency virus; experiment: Effective concentration required to achieve 50% protection of MT-4 cells against the cytopathic effect of HIV-1 (HTLV-IIIB strain) and determined on 4th day after virus infection.; assay type: functional, organism-based; conditions: Human immunodeficiency virus 1, MT4; procedure, shortened: as §1
[5] = tested on: Human immunodeficiency virus; experiment: Effective concentration required to achieve 50% protection of MT-4 cells against the cytopathic effect of HIV-1 (HTLV-IIIRF strain) and determined on 4th day after virus infection.; assay type: functional, organism-based; conditions: Human immunodeficiency virus 1, MT4; procedure, shortened: as §1
[6] = tested on: Human immunodeficiency virus; experiment: Effective concentration required to achieve 50% protection of MT-4 cells against the cytopathic effect of HIV-2 ((LAV-2EHO strain) and determined on 4th day after virus infection.; assay type: functional, organism-based; conditions: Human immunodeficiency virus 1, MT4; procedure, shortened: as §1
[7] = tested on: Human immunodeficiency virus; experiment: Effective concentration required to achieve 50% protection of MT-4 cells against the cytopathic effect of HIV-2 (LAV-2ROD strain) and determined on 4th day after virus infection.; assay type: functional, organism-based; conditions: Human immunodeficiency virus 1, MT4; procedure, shortened: as §1
[8] = tested on: Human immunodeficiency virus; experiment: Cytotoxic concentration required to reduce the viability of mock-infected MT-4 cells (HIV-1 HTLV-IIIB strain) by 50% was determined on 4th day after virus infection.; assay type: functional; conditions: Human immunodeficiency virus 1, MT4; procedure, shortened: as §2

Row | SMILES | EC50 [1] | CC50 (MT4 [2]) | Selectivity index (MT4 [3]) | EC50 [4] | EC50 [5] | EC50 [6] | EC50 [7] | CC50 [8]
1 | O=c1[nH]c(=O)n(COCCO)c(Sc2ccccc2)c1Sc1ccccc1 | > 21 µM | 21 µM | <1 | – | – | – | – | –
2 | CSc1c(C)c(=O)[nH]c(=O)n1COCCO | > 250 µM | > 250 µM | – | – | – | – | – | –
3 | C=Cc1c(C)c(=O)[nH]c(=O)n1COCCO | > 250 µM | > 250 µM | – | – | – | – | – | –
4 | Cc1c(C#Cc2ccccc2)n(COCCO)c(=O)[nH]c1=O | > 14 µM | 14 µM | <1 | – | – | – | – | –
5 | Cc1c(C(=O)c2ccccc2)n(COCCO)c(=O)[nH]c1=O | > 366 µM | 366 µM | <1 | – | – | – | – | –
6 | Cc1c(Nc2ccccc2)n(COCCO)c(=O)[nH]c1=O | > 327 µM | 327 µM | <1 | – | – | – | – | –
7 | Cc1c(Br)n(COCCO)c(=O)[nH]c1=O | > 180 µM | 180 µM | <1 | – | – | – | – | –
8 | Cc1c(SC2CCCCC2)n(COCCO)c(=O)[nH]c1=O | 8.2 µM | 664 µM | 81 | 7.7 µM | 7.9 µM | > 250 µM | > 250 µM | 440 µM
9 | O=c1[nH]c(=O)n(COCCO)c(Sc2ccccc2)c1C#Cc1ccccc1 | > 3.4 µM | 3.4 µM | <1 | – | – | – | – | –
10 | C=Cc1c(Sc2ccccc2)n(COCCO)c(=O)[nH]c1=O | 1.1 µM | 76 µM | 69 | – | – | – | – | –
11 | Cc1c(Cl)n(COCCO)c(=O)[nH]c1=O | > 250 µM | > 250 µM | – | – | – | – | – | –
12 | Cc1c(NC2CCCCC2)n(COCCO)c(=O)[nH]c1=O | > 377 µM | 337 µM | <1 | – | – | – | – | –
13 | O=c1[nH]c(=O)n(COCCO)c(Sc2ccccc2)c1C=C(c1ccccc1)c1ccccc1 | 0.84 µM | 21 µM | 25 | – | – | – | – | –
14 | Cc1c(/C=C/c2ccccc2)n(COCCO)c(=O)[nH]c1=O | > 250 µM | > 250 µM | – | – | – | – | – | –
15 | C#Cc1c(Sc2ccccc2)n(COCCO)c(=O)[nH]c1=O | > 18 µM | 18 µM | <1 | – | – | – | – | –
16 | O=c1[nH]c(=O)n(COCCO)c(Sc2ccccc2)c1I | 3.6 µM | 20 µM | 5.6 | – | – | – | – | –
17 | O=c1[nH]c(=O)n(COCCO)c(Sc2ccccc2)c1/C=C/c1ccccc1 | 6 µM | 95 µM | 16 | – | – | – | – | –
18 | C#Cc1c(C)c(=O)[nH]c(=O)n1COCCO | > 5.5 µM | 5.5 µM | <1 | – | – | – | – | –

Row | SMILES | EC50 [1] | CC50 (MT4 [2]) | Selectivity index (MT4 [3]) | EC50 [4] | EC50 [5] | EC50 [6] | EC50 [7] | CC50 [8]
19 | C/C=C/c1c(C)c(=O)[nH]c(=O)n1COCCO | > 250 µM | > 250 µM | – | – | – | – | – | –
20 | Nc1ncnc2c1ncn2[C@H]1CC[C@@H](CO)O1 | 6.3 µM | 890 µM | 141 | – | – | – | – | –
21 | Cc1c(Oc2ccccc2)n(COCCO)c(=O)[nH]c1=O | 85 µM | 345 µM | 4.1 | – | – | – | – | –
22 | Cc1c(C(O)c2ccccc2)n(COCCO)c(=O)[nH]c1=O (centres undefined) | > 400 µM | 400 µM | <1 | – | – | – | – | –
23 | CC#Cc1c(C)c(=O)[nH]c(=O)n1COCCO | > 250 µM | > 250 µM | – | – | – | – | – | –
24 | CCCCSc1c(C)c(=O)[nH]c(=O)n1COCCO | 130 µM | > 250 µM | – | – | – | – | – | –
25 | Cc1c(SC(C)(C)C)n(COCCO)c(=O)[nH]c1=O | > 366 µM | 366 µM | <1 | – | – | – | – | –
26 | COc1c(C)c(=O)[nH]c(=O)n1COCCO | > 484 µM | 484 µM | <1 | – | – | – | – | –
27 | Cc1c(OC2CCCCC2)n(COCCO)c(=O)[nH]c1=O | > 400 µM | 400 µM | <1 | – | – | – | – | –
28 | CC(C)C(=O)c1c(Sc2ccccc2)n(COCCO)c(=O)[nH]c1=O | > 12 µM | 12 µM | <1 | – | – | – | – | –
29 | Cc1c(Cc2ccccc2)n(COCCO)c(=O)[nH]c1=O | 23 µM | 352 µM | 15 | – | – | – | – | –
30 | O=C(c1ccccc1)c1c(Sc2ccccc2)n(COCCO)c(=O)[nH]c1=O | > 13 µM | 13 µM | <1 | – | – | – | – | –
31 | CCSc1c(C)c(=O)[nH]c(=O)n1COCCO | > 250 µM | > 250 µM | – | – | – | – | – | –
32 | O=c1[nH]c(=O)n(COCCO)c(Sc2ccccc2)c1Cc1ccccc1 | > 23 µM | 23 µM | <1 | – | – | – | – | –
33 | CC#Cc1c(Sc2ccccc2)n(COCCO)c(=O)[nH]c1=O | > 19 µM | 19 µM | <1 | – | – | – | – | –
34 | Cc1c(Sc2ccccc2)n(COCCO)c(=O)[nH]c1=O [HEPT] | 7 µM | 740 µM | – | 6.5 µM | 8.1 µM | > 250 µM | > 250 µM | > 500 µM
35 | Nc1ccn([C@H]2CC[C@@H](CO)O2)c(=O)n1 [ZALCITABINE] | 0.3 µM | 40 µM | 133 | – | – | – | – | –
36 | Cc1cn([C@H]2C[C@H](N=[N+]=[N-])[C@@H](CO)O2)c(=O)[nH]c1=O [ZIDOVUDINE] | 0.016 µM | 20 µM | 1250 | – | – | – | – | –
